Measured values taken from ChEMBL document CHEMBL4043099, “Synthesis and biological activity of cyclolinopeptide A analogues modified with γ4-bis(homo-phenylalanine)” (Bioorg Med Chem, 2017).
The source made the active and inactive calls. No cut-off for these calls is given here.

Assays:
Jurkat [1] = assay: Inhibition of apoptosis in human Jurkat cells assessed as caspase-8 expression relative to beta-actin at 10 ug/ml after 24 hrs by RT-PCR analysis; type: functional
In short: (§1)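 Jurkat cells (10^6/mL) exposed to 10 µg/mL peptide for 24 h (described as overnight in methods), with DMSO control. Total RNA extracted with TRIzol. Caspase-3, -8 and -9 transcripts measured by SYBR qPCR: 95 C for 5 min, then 35 cycles of 95 C for 30 s and 60 C for 45 s. Values given in arbitrary units relative to β-actin.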

A-431 = assay: Cytotoxicity against human A431 cells at 25 ug/ml; type: functional, cell-based
Jurkat [2] = assay: Induction of DNA fragmentation in human Jurkat cells at 10 ug/ml after 24 hrs by agarose gel electrophoresis; type: functional, cell-based
In short: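 Jurkat cells treated 24 h with 10 µg/mL peptide versus DMSO. About 2×10^6 cells lysed overnight at 37 C in Tris-HCl pH 8.5 with EDTA, 5% SDS and proteinase K. Lysates heat-inactivated, RNase-treated, DNA precipitated with isopropanol and ethanol-washed. Fragmentation assessed by gel electrophoresis.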

Jurkat [3] = assay: Inhibition of apoptosis in human Jurkat cells assessed as caspase-9 expression relative to beta actin at 10 ug/ml after 24 hrs by RT-PCR analysis; type: functional; in short: as §1
HT-29 = assay: Cytotoxicity against human HT-29 cells at 25 ug/ml; type: functional, cell-based
[4] = biological target: T1, Prostaglandin G/H synthase 1 (Ovis aries) (UniProt P05979); assay: Inhibition of ovine COX-1 assessed as PGE2 formation at 1000 pg/ml (reference value: 981 ng/ml)
T1 sequence (whole entry): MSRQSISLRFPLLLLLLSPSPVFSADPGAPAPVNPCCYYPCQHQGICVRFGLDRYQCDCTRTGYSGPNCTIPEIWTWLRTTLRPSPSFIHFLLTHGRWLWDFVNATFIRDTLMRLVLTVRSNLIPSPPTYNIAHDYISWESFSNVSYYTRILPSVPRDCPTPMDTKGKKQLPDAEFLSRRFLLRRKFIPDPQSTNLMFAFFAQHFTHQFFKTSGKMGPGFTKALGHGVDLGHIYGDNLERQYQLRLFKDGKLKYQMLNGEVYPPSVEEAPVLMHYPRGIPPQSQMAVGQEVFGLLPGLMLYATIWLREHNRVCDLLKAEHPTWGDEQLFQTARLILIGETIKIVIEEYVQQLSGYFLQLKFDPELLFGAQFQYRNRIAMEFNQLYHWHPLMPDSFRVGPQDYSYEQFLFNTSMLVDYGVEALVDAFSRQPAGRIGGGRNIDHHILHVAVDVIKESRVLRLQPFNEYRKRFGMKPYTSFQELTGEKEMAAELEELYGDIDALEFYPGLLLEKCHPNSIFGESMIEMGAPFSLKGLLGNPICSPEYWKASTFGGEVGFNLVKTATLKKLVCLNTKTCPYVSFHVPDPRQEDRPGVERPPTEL

Jurkat [5] = assay: Inhibition of apoptosis in human Jurkat cells assessed as caspase-3 expression relative to beta-actin at 10 ug/ml after 24 hrs by RT-PCR analysis; type: functional; in short: as §1
[6] = biological target: T1, Prostaglandin G/H synthase 1 (Ovis aries); assay: Inhibition of ovine COX-1 assessed as PGE2 formation at 100 pg/ml (reference value: 981 ng/ml)
[7] = biological target: T2, Prostaglandin G/H synthase 2 (Homo sapiens) (UniProt P35354); assay: Inhibition of human recombinant COX-2 assessed as PGE2 formation at 5000 pg/ml (reference value: 1072 ng/ml)
T2 sequence (whole entry): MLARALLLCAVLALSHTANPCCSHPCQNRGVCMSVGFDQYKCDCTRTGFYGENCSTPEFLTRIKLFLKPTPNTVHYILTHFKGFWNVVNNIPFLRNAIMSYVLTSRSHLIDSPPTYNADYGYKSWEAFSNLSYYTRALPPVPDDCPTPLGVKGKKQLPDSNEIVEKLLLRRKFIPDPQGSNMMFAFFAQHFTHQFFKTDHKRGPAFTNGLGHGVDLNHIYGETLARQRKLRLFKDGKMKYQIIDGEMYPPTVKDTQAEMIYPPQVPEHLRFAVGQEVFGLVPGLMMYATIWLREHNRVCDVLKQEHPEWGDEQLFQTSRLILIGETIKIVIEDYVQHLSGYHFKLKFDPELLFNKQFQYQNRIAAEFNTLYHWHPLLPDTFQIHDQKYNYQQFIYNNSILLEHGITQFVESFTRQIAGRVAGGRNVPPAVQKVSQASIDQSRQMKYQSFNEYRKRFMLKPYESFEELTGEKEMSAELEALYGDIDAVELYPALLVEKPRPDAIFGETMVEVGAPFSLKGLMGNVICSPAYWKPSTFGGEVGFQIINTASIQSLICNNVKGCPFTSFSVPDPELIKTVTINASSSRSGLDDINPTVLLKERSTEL

PBMC [8] = assay: Anti-inflammatory activity in human PBMC assessed as inhibition of LPS-induced TNFalpha production at 10 ug/ml after overnight incubation by immunoassay; type: functional
In short: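 Diluted venous blood from a single donor (10× in RPMI-1640), 1 mL cultures, stimulated with 1 µg/mL LPS from E. coli O:111:B4. Peptides added at 1 and 10 µg/mL from DMSO stock (5 mg/200 µL) diluted in RPMI-1640. DMSO dilutions served as 100% controls. Overnight incubation, then supernatants frozen at -20 C and TNF-α measured by ELISA.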

PBMC [9] = assay: Immunosuppressive activity in human PBMC assessed as inhibition of PHA-induced cell proliferation at 10 ug/ml after 4 days by MTT assay; type: functional, cell-based
In short: (§2)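 PBMC (2×10^5 cells/well) in supplemented RPMI-1640, stimulated with 5 µg/mL PHA, with peptide at 1, 10 or 100 µg/mL. DMSO dilutions as control; no-PHA wells as baseline. Proliferation read by MTT after 4 days of incubation. Data given as mean OD of quadruplicate wells ± SE.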

[10] = biological target: T2, Prostaglandin G/H synthase 2 (Homo sapiens); assay: Inhibition of human recombinant COX-2 assessed as PGE2 formation at 100 pg/ml (reference value: 1072 ng/ml)
PBMC [11] = assay: Immunosuppressive activity in human PBMC assessed as inhibition of PHA-induced proliferation after 4 days by MTT assay; type: functional, cell-based; in short: as §2
PBMC [12] = assay: Cytotoxicity against human PBMC assessed as reduction in cell viability at 10 ug/ml after 24 hrs by MTT assay; type: cell-based
In short: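 Single-donor PBMC isolated on LSM, resuspended in RPMI-1640 with 10% FCS, L-glutamine, pyruvate, 2-mercaptoethanol and antibiotics. Cells plated at 3×10^5 per well and cultured 24 h with peptide at 1, 10 or 100 µg/mL. Survival read by MTT and expressed as % viable cells versus matched DMSO controls.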

[13] = biological target: T2, Prostaglandin G/H synthase 2 (Homo sapiens); assay: Inhibition of human recombinant COX-2 assessed as PGE2 formation at 1000 pg/ml (reference value: 1072 ng/ml)

How did the “fold change (FC)” value (Jurkat [1]) turn out when `CC[C@H](C)[C@@H]1NC(=O)[C@H](CC(C)C)NC(=O)[C@H](Cc2ccccc2)NC(=O)CC[C@H](Cc2ccccc2)NC(=O)[C@@H]2CCCN2C(=O)[C@@H]2CCCN2C(=O)[C@H](C(C)C)NC(=O)[C@H](CC(C)C)NC(=O)[C@H]([C@@H](C)CC)NC1=O` was run?
Its value is 0.591.

What about the Activity (A-431) of the same compound?
The Activity was “inactive”.

What about the Activity (Jurkat [2]) of the same compound?
Its Activity is “Active”.

What about the “fold change (FC)” value (Jurkat [3]) of the same compound?
Its value is 0.538.

And the Activity (HT-29)?
The Activity was “inactive”.

And the Activity [4]?
Its Activity is 1030 ng/mL.

And the “fold change (FC)” value (Jurkat [5])?
The value was 0.

And the Activity [6]?
Its Activity is 1110 ng/mL.

And the Activity [7]?
Its Activity is 1230 ng/mL.

And the inhibition (PBMC [8])?
Its inhibition is “Active”.

What about the Activity (PBMC [9]) of the same compound?
The Activity was “Active”.

What about the Activity [10] of the same compound?
Its Activity is 1180 ng/mL.

And the Activity (PBMC [11])?
The Activity was “Dose-dependent effect”.

What about the Activity (PBMC [12]) of the same compound?
Its Activity is “Non-Toxic”.

And the Activity [13]?
The Activity was 1060 ng/mL.
